bCat KO growth = beta-catenin-lacking colon tumor cell growth suppression; HCT116 beta-catenin knockout viability, CellTiter-Glo, 60 h; active compounds read low; viability, % at 10 µM; 1.5% of 140,000 active;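 active = viability at or under a set limit, the compound median less 4 SD, cut at about 6% in these data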;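 note: 0% = Hyamine 1622 control at 20 µM and 100% = untreated cell control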
TNAP inh noacc = inhibitors of human TNAP without phosphate acceptor. P05186. purified TNAP, CDP-star luminescence, 30 min. inhibition, % at 20 µM. 0.26% of 200,000 active. AID 1012;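 active = tissue-nonspecific alkaline phosphatase inhibition above about 50% at 20 µM in the single-dose screen, limit read from the data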;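 note: 0% = DMSO negative control and 100% = EDTA positive control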
Target sequence (P05186 whole entry, looked up): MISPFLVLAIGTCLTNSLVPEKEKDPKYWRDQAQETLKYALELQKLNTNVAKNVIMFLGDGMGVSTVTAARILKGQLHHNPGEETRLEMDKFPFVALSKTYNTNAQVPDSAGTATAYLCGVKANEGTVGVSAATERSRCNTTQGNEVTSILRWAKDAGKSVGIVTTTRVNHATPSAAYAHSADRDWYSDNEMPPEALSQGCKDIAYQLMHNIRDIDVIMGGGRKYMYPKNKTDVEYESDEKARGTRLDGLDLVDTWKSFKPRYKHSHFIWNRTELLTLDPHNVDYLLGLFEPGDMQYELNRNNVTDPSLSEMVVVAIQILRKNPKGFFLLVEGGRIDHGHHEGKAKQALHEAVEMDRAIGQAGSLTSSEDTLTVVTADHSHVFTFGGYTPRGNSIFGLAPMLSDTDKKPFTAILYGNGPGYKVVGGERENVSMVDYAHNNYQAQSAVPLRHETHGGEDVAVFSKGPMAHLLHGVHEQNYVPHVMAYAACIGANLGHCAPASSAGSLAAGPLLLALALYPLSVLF
Lmaj promast = inhibitors of Leishmania major promastigote growth | inhibition, % at 10 µM | Leishmania major promastigotes, resazurin fluorescence viability | 9% of 200,000 active; in the data active = inhibition above about 50%;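 note: promastigotes grown with compound for 44 hours at 28 °C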
HCT116 PTEN-null = PTEN-deleted cell growth suppression. HCT116 PTEN-null viability, CellTiter-Glo, 60 h; active compounds read low. viability, % at 10 µM. 1.2% of 140,000 active;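 active = viability at or below a set limit, 4 SD under the median of all tested compounds, cut at about 3.7% in these data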;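 note: PTEN knockout HCT116 line with beta catenin targeted HCT116 as companion control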
TNAP act hi DEA = increases human TNAP activity under high phosphate acceptor concentration; P05186; purified TNAP, CDP-star luminescence, 1 M DEA, 30 min; active compounds read high; 0 = EDTA background, 1 = DMSO-only activity; activation factor at 20 µM; 200,000 tested, under 10 active; AID 1136;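 active = activation factor at least 2 at 20 µM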
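Dosing: 20 µM single point. System: human TNAP. Amount: TNAP 1/800 final. Incubation: 30 min, room temperature. Read-out: TNAP activation factor scaled between EDTA and DMSO control wells. Signal: luminescence from CDP-star hydrolysis. Medium: 1 M DEA, pH 9.8, Mg2+, Zn2+. Control set: EDTA negative control, DMSO positive control.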
TNAP inh hiacc = TNAP (human) inhibition, high acceptor; P05186; purified TNAP, CDP-star luminescence, 1 M DEA; inhibition, % at 20 µM; 0.03% of 200,000 active; AID 1135;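 active = over 50% inhibition of tissue-nonspecific alkaline phosphatase at 20 µM in the single-dose screen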;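 note: plate controls were DMSO wells for no effect and EDTA-quenched wells as full inhibition for full effect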
* marks the source's active call; other numbers are inactive results; · = no result given. Hits are enriched below; roughly 9.6% of the tested compounds scored in any of these assays.

SMILES	bCat KO growth	TNAP inh noacc	Lmaj promast	HCT116 PTEN-null	TNAP act hi DEA	TNAP inh hiacc
O=S1(=O)N=C(N(CCO)/N=C/C=C/c2ccccc2)c2ccccc21	87	-6	53*	88	1	1
CCc1ccc(NC(=O)c2ccc(C3SCC(=O)N3CCc3ccccc3)cc2)cc1 (stereo not given)	15	-6	93*	21	1.1	-6
Cc1cc(C(=O)COc2cccnc2[N+](=O)[O-])c(C)n1-c1ccccc1	99	-4	51*	87	1	-1
Cc1c(Cl)c([N+](=O)[O-])nn1Cc1ccc(C(=O)Nc2ccc(Cl)cn2)o1	90	0	14	82	1	-2
CC(Oc1ccc(Cl)cc1Cl)c1nc(-c2ccc(NC(=O)c3cccnc3)cc2)no1 (stereo not given)	15	-8	95*	11	1	-4
CCC(=O)NC(c1cccc([N+](=O)[O-])c1)c1c(O)ccc2ccccc12 (stereo not given)	·	-5	6	·	1.1	-8
CCO[C@H]1OC(C(N)=O)=C[C@@H](C)[C@@H]1CCCO	·	-4	-2	·	1	-4
COc1cccc(/C=N/n2c(N)nc3ccccc32)c1OC	99	4	59*	90	1	0
CCOC(=O)c1cc[n+](CC(=O)c2ccc(F)cc2)cc1	102	0	-5	99	1	2
N#Cc1c(Cl)nc(N/N=C/c2ccccc2)c(Cl)c1Cl	2.8*	-11	29	1.6*	1	-1
COc1cccc(C2=CC(c3cccc(OC)c3OC)n3nnnc3N2)c1 (stereo not given)	9	-5	79*	12	1	-3
O=C(Nc1ncnc2sc3c(c12)CCC3)c1ccco1	100	-3	-2	97	1	0
CCC(C)(C)n1nnnc1C(c1ccc(C)cc1)N1CCN(Cc2ccc3c(c2)OCO3)CC1 (stereo not given)	84	-3	81*	79	1.1	-5
Clc1ccc(C(c2ccccc2)N2CCNCC2)cc1 (stereo not given)	36	-11	46	30	1.1	-7
CCN(CC)S(=O)(=O)c1cccc(C(=O)NC(C)C(c2cccs2)N2CCCC2)c1 (stereo not given)	·	-2	2	·	1	-2
COc1cc(/C=N/Nc2nc(Nc3ccc(C)cc3)nc(-n3nc(C)cc3C)n2)cc(OC)c1OC	63	-8	100*	65	1	-1
COc1cc(/C=N/NC(=O)c2cc(C34CC5CC(CC(C5)C3)C4)[nH]n2)ccc1O	92	54*	5	95	1	-1
CC(C)(C)c1ccc(-c2noc(CCC(=O)NCC3CCCO3)n2)cc1 (stereo not given)	38	-15	7	60	1	-2
COc1ccc2cc3cc(C(=O)NCC4CCCO4)oc3nc2c1 (stereo not given)	102	-10	79*	96	1	-4
Cc1onc(-c2ccccc2Cl)c1C(=O)Nc1ccc(N2CCOCC2)cc1	91	-2	1	85	1	2
O=C(CSc1ncccn1)N/N=C/c1ccccc1[N+](=O)[O-]	·	-13	-4	·	1	-4
CCOc1ccccc1NC(=O)c1cc(C(=O)Nc2ccccc2OCC)cc(N2C(=O)CCC2=O)c1	·	-8	-3	·	1.1	-7
O=C(NCCCn1ccnc1)c1ccc(N2CCCCCC2)c([N+](=O)[O-])c1	·	4	90*	·	0.9	9
O=S(=O)(c1ccccc1)N1CCN=C1SCc1cccc(Cl)c1	78	-8	22	76	1.1	-7
CCCCC(CC)C(=O)Nc1ccc(Nc2ccccc2)cc1 (stereo not given)	93	-12	99*	93	1	-2
SMILES	bCat KO growth	TNAP inh noacc	Lmaj promast	HCT116 PTEN-null	TNAP act hi DEA	TNAP inh hiacc
CN1/C(=C/c2cc[n+](C)c3ccccc23)C=Cc2ccccc21	·	29	101*	·	0.7	34
C#CC[N+]1(CC#Cc2ccccc2)CCCCC1	·	-11	-1	·	1	-5
C[C@@H](C(=O)Nc1nc(-c2ccccn2)cs1)N1C(=O)C2CCCCC2C1=O (stereo not given in full)	21	-4	100*	21	1	-1
CCn1nc(C)c(C2C(C#N)=C(N)OC3=C2C(=O)CC(C)(C)C3)c1C (stereo not given)	99	-8	4	102	1.1	-7
COCCCN=C1NN=C(c2cc(C)n(Cc3ccco3)c2C)CS1	11	-5	95*	16	1	-3
COc1ccc(Cl)cc1NC(=O)C1(c2cccs2)CCOCC1	·	-10	11	·	1	0
O=C(Nc1cc(Br)ccc1O)c1cnn2c(C(F)F)cc(C3CC3)nc12	·	-10	51*	·	1	-4
COc1ccccc1OCC(=O)NNC(=O)c1c(-c2ccccc2Cl)noc1C	·	-15	-2	·	1	-2
COc1ccc(-n2cc(C(=O)Nc3cc([N+](=O)[O-])ccc3OC)c3ccccc3c2=O)cc1	88	6	77*	87	1	1
CCc1nnc(NC(=O)c2cccc(C(=O)Nc3nnc(CC)s3)n2)s1	5.0*	-175	99*	2.2*	1	-2
Cc1nnc(SCc2ccccc2CSc2nnc(C)s2)s1	·	-9	5	·	1.1	-6
O=C1NC(=O)/C(=C\c2ccccc2OCc2cccc([N+](=O)[O-])c2)N1	84	16	57*	76	1	-5
CC(=O)c1cccc(NC(=S)NC(=O)c2ccc(Br)cc2)c1	84	5	54*	86	1	-3
COc1ccccc1CNC(=O)COC(=O)[C@H](Cc1c[nH]c2ccccc12)NC(=O)c1cccs1	82	0	-6	99	1	-5
CCN1CCN(C(=S)NCCc2ccccc2)CC1	101	-1	86*	96	1.1	-6
Cc1ccc(S(=O)(=O)CCC(=O)OCc2ccccc2F)cc1	·	-2	-9	·	1	0
CCOc1ccc(NC(=O)C2CC(=O)OC2c2ccccc2)cc1 (stereo not given)	·	-8	-7	·	1.1	-6
O=C(C[n+]1cc2ccccc2c2ccccc21)c1ccccc1	34	-6	99*	48	1	-1
COc1ccc(C(CNC(=O)c2cccc(Br)c2)N2CCCC2)cc1 (stereo not given)	62	-17	54*	·	1	0
CC(NC(=O)CSCc1ccccc1Br)c1ccccc1 (stereo not given)	93	-15	-3	91	1	-3
FC(F)(F)c1cccc(N2CCN(Cc3cccnc3)CC2)c1	100	-15	88*	99	1	-1
COc1ccccc1C(=O)N/C(=C\c1ccc(Br)cc1)C(=O)NCC(=O)O	100	-2	57*	92	1	-3
COc1cc(SC#N)ccc1N=Cc1c(C)[nH]n(-c2cccc3ccccc23)c1=O	14	-2	18	46	0.9	6
COC(=O)c1cc2sccc2n1Cc1nc(-c2ccc(Cl)cc2)oc1C	93	-6	6	81	1	2
